Screening data (PubChem)
Only some compounds are listed: those with a hit (about 4.2% of all), similar ones and a draw of the others.
Insulin prom up: MIN6 insulin promoter up-regulation; 190,000 compounds, 0.3% hits; MIN6 insulin promoter-GFP reporter, high-content imaging; hits give high values; z-score at 5 µM;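 active = z-score above 3 at 5 µM with at least 500 cells counted in the well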
KCC2 mod: KCC2 (human) Cl- transport modulation | KCC2 cells, thallium flux FluoZin-2 fluorescence | B-score of Tl+ flux slope (higher = more flux/activation; lower = inhibition) at 10 µM | 190,000 compounds, 2.2% hits;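 active = thallium flux slope and its plate-corrected score both differing from the plate sample mean at a set confidence after two filtering rounds, in either direction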;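 note: slope of fluorescence scaled to starting intensity during 10 to 20 s after thallium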
Rad51 HR inh: blocks human Rad51 in homologous recombination. Q06609. hRad51 DNA strand exchange, fluorescence dequenching. inhibition, % at 10 µM. 200,000 compounds, 0.085% hits;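 active = inhibition above 40% at the single screening dose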
Target sequence (Q06609 whole entry, looked up): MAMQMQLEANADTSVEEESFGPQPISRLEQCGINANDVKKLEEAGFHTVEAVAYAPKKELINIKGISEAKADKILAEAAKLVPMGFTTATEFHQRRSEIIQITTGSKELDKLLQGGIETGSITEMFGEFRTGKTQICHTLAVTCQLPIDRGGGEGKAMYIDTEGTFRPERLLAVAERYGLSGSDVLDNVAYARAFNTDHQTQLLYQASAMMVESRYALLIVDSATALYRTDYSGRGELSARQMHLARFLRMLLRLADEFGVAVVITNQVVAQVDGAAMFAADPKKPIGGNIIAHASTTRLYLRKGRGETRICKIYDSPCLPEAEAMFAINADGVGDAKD
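material = hRad51 filaments on single-stranded DNA | reagent = Donor/quencher-labelled 47-bp dsDNA substrate | compound = 10 µM final, single point | schedule = strand-exchange reaction 15 min at room temperature | measured by = fluorescein emission 520 nm, excitation 485 nm | read-out basis = % inhibition versus plate control and blank means | benchmarks = plate controls and plate blanks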
SKKanGAS inh: blocks kanamycin growth of S. pyogenes SKKanGAS strain | BacTiter-Glo, 6 h | inhibition, % at 7.5 µM | 300,000 compounds, 1.3% hits;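 active = mean replicate score, as percent of positive control median, at least 50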;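 note: strain carries kanamycin resistance gene driven by streptokinase promoter and grows in 40 µg/ml kanamycin; loss of luminescence reflects streptokinase promoter inhibition or plain growth inhibition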
Autophagy mod: modulators of autophagy. calls only at 10 µM (by protocol). 190,000 compounds, 0.98% hits. MEF GFP-LC3 puncta imaging; test concentration mostly 10 µM;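 active = percentage of spot-positive cells more than 3 SD above its plate mean, without a fluorescence outlier flag or 80% toxicity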
WT yeast gro inh: growth inhibition of WT yeast, mitochondrial fusion screen | mitochondrial fusion phenotypic screen, WT strain | inhibition, % at 10 µM | 190,000 compounds, 2.1% hits; in the data active = inhibition above about 58%; tested in S. cerevisiae
Each line names hits and unclear results; the compound was inactive in the other large screens.

COc1ccc(-c2nc3n(c(=O)c2C#N)CCCS3)cc1	WT yeast gro inh 75
COc1cccc(/C=N/Nc2cc(-n3nc(C)cc3-c3ccccc3)ncn2)c1O	SKKanGAS inh 117
O=C(NC(=S)Nc1ccc(Br)cn1)c1cncc(Br)c1	none
COc1cc(/C=C(\CC(=O)O)c2nc3ccccc3s2)cc(OC)c1O	none
COc1cc(OC)c(-c2c3cc(O)c(=O)cc-3oc3cc(O)c(O)cc23)cc1OC	WT yeast gro inh 59 (no result: Insulin prom up, SKKanGAS inh)
Cc1ccc(C)c(NC(=O)C2CCCC2)c1	none (no result: Insulin prom up, KCC2 mod, Rad51 HR inh, Autophagy mod, WT yeast gro inh)
Nc1nc(-c2ccccn2)nc(N)c1Cc1ccc(Cl)cc1Cl	SKKanGAS inh 114, Autophagy mod active
O=C(OC(C(=O)NCc1cccs1)c1ccccn1)c1cccs1 (stereo not drawn)	none
CC(C)(C)c1nc(NC(=O)Nc2ccccc2)sc1Br	SKKanGAS inh 68, WT yeast gro inh 59
O=C(Nc1cccc(F)c1)c1ccc(-c2ccccc2Cl)o1	WT yeast gro inh 77
C=CCN1C(=O)/C(=C\C=C2\N(C)c3ccccc3C2(C)C)SC1=S	Autophagy mod active (no result: Insulin prom up, SKKanGAS inh)
CC(C)c1ccc(S(=O)(=O)NC2CCS(=O)(=O)C2)cc1 (stereo not drawn)	none (no result: Insulin prom up, KCC2 mod, Rad51 HR inh, Autophagy mod, WT yeast gro inh)
O=C(O)Cn1nc(-c2ccccc2)ccc1=O	none (no result: Insulin prom up, KCC2 mod, Rad51 HR inh, Autophagy mod, WT yeast gro inh)
COc1ccc(Nc2nc(NN)nc(Nc3ccc(OC)cc3)n2)cc1	SKKanGAS inh 50 (no result: Insulin prom up, KCC2 mod, Rad51 HR inh, Autophagy mod, WT yeast gro inh)
COC(=O)C1=C(O)/C(=C\c2ccc(CNC(=O)C(=O)Nc3ccc(C)cc3)o2)N=C1C	WT yeast gro inh 76
Cc1ccc2c(c1)C(=O)CC1(CCC(C(C)(C)C)CC1)O2 (stereo not drawn)	SKKanGAS inh 68 (no result: Autophagy mod, WT yeast gro inh)
CN(NC(=S)Nc1ccc(OC(F)F)cc1)C(=S)Nc1ccc(OC(F)F)cc1	WT yeast gro inh 65.1
COc1ccc(N(C(=O)Cc2cccs2)C2C=CS(=O)(=O)C2)cc1 (stereo not drawn)	Insulin prom up 3.14 (no result: KCC2 mod, Rad51 HR inh)
CCNC(=S)N/N=C/c1cccc(OCc2c(F)cccc2Cl)c1	WT yeast gro inh 69 (no result: Insulin prom up)
COc1cc(C)ccc1OCc1cc(C(=O)N2CCC(c3ccc(F)cc3)C2)no1 (stereo not drawn)	none (no result: Insulin prom up, KCC2 mod, Rad51 HR inh, Autophagy mod, WT yeast gro inh)
O=C(NCc1cccnc1)c1cccc(F)c1	Autophagy mod active (no result: KCC2 mod)
CCCOc1ccc(C2c3c(oc4ccccc4c3=O)C(=O)N2CCN(CC)CC)cc1OC (stereo not drawn)	none (no result: KCC2 mod)
O=C(N/N=C/c1c(Nc2cccc(C(F)(F)F)c2)nc2ccccn2c1=O)c1ccccc1	Autophagy mod active (no result: Insulin prom up, SKKanGAS inh)
O=C(c1ccco1)N1CCN(c2c(-c3ccccc3)c3cc(Cl)ccc3[nH]c2=O)CC1	WT yeast gro inh 85.8
Cc1ccc(NC(=O)c2cc3c(=O)oc4ccc(C)cc4c3s2)nc1	none (no result: Autophagy mod, WT yeast gro inh)
CN(C(=O)COC(=O)CCCN1C(=O)c2cccc3cccc(c23)C1=O)C1CCS(=O)(=O)C1 (stereo not drawn)	none (no result: Insulin prom up, KCC2 mod, Rad51 HR inh, Autophagy mod, WT yeast gro inh)
COc1ccc(C2CC(c3ccccc3)=NN2C(=O)COC(=O)c2cccnc2)cc1 (stereo not drawn)	none
COc1ccccc1NC(=O)CCn1c(=O)c2cccn2c2ccccc21	none (no result: Insulin prom up, KCC2 mod, Rad51 HR inh, Autophagy mod, WT yeast gro inh)
O=C(NC(=S)Nc1ccccc1)c1cccs1	none (no result: Insulin prom up, KCC2 mod, Rad51 HR inh, Autophagy mod, WT yeast gro inh)
CC(OC(=O)c1ccccc1Nc1ccc(SC(F)F)cc1)C(N)=O (stereo not drawn)	WT yeast gro inh 81
CCOC(=O)c1nc(N2CCN(C(=O)OCC)CC2)c2c3c(sc2n1)CCCC3	Autophagy mod active
O=S(=O)(c1ccccc1)N1CCN=C1SCc1c(F)cccc1Cl	SKKanGAS inh 64 (no result: Insulin prom up, KCC2 mod, Rad51 HR inh, Autophagy mod, WT yeast gro inh)
NNc1nc(Nc2ccccc2)nc(N2CCCCC2)n1	none
CC(C)(C)c1ccc(NC(=O)COC(=O)c2ccc([N+](=O)[O-])s2)cc1	WT yeast gro inh 92 (no result: SKKanGAS inh)
Cc1[nH]c2ccccc2c1SCC(=O)N1CCCCC1	none
COc1ccc(-c2nc3ccccc3s2)cc1O	WT yeast gro inh 59
O=C(Nc1ccccc1)c1cn(CCBr)cn1	none (no result: Insulin prom up, KCC2 mod, Rad51 HR inh, Autophagy mod, WT yeast gro inh)
COc1ccc(C2=NN(C(=O)c3cccs3)C(c3ccccc3O)C2)cc1 (stereo not drawn)	WT yeast gro inh 85.3
O=C(O)c1ccc(Cl)c(S(=O)(=O)Nc2ccc3cn[nH]c3c2)c1	none
O=C(CCn1cccn1)N1CCCC(N2CCN(c3cccc(Cl)c3)CC2)C1 (stereo not drawn)	none (no result: Insulin prom up, KCC2 mod, Rad51 HR inh, Autophagy mod, WT yeast gro inh)
Cc1cc(C)n(-c2ccccc2C#N)n1	none (no result: Autophagy mod, WT yeast gro inh)
